# An excerpt weighted towards active compounds, which were near 2.2% of everything screened.
# APJ ag – activates the human apelin receptor APJ | activation, % at 20 µM | AID 2520 | CHO-K1 APJ PathHunter beta-arrestin, luminescence; 0% DMSO wells, 100% apelin | hit rate 0.11% among 330,000 | P35414;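 active = activation more than six SD over the plate average, tested at 20 µM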;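 also: 0% = DMSO alone and 100% = apelin-13 at 10 nM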
#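 Test system: CHO-K1 APJ beta-arrestin complementation cell line | Compound: Single test compound dose, 20 µM final, 1% DMSO | Incubation: Compound 90 min 25 °C, reagent 1 h | Measured by: beta-gal luminescence | Read-out basis: APJ–arrestin association signal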
# APJ antagonist – blocks the human apelin receptor APJ; P35414; CHO-K1 APJ beta-arrestin complementation, luminescence; inhibition, % at 20 µM; hit rate 0.32% among 330,000; AID 2521;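 active = inhibition above about 40% at 20 µM, limit read from the data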;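 also: cells challenged with 10 nM apelin-13 agonist together with compound; plate controls were apelin-13 plus DMSO wells for no effect and DMSO wells lacking apelin-13 for full effect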
# EBI2 block – EBI2 (human) antagonism. AID 651636. hit rate 0.81% among 360,000. EBI2 beta-arrestin recruitment, luminescence, 7a,25-OHC stimulated. inhibition, % at 5 µM; in the data active = inhibition above about 38%;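 also: enzyme fragment complementation signal reports receptor beta-arrestin coupling in cells; 0% = agonist plus DMSO wells and 100% = wells without agonist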
# CCR6 antag – CCR6 (human) receptor antagonism; P51684; CHO-K1 CCR6 PathHunter beta-arrestin, luminescence, CCL20-stimulated; inhibition, % at 20 µM; hit rate 0.49% among 340,000; AID 493098;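 active = compounds whose inhibition of the agonist-driven luminescence signal at 20 µM reaches about 50%, limit read from the data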;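 also: cells stimulated with CCL20 at 14 nM final; plate controls were DMSO with CCL20 for no effect and DMSO without agonist for full effect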
# HTR2A ag – agonists of mouse serotonin 5-HT2A receptor (HTR2A); CHO-K1 mHTR2A beta-arrestin complementation, luminescence; percent of 30 µM serotonin response; hit rate 0.66% among 360,000; activation, % at 7.6 µM; P35363;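 active = activation above a run cutoff, the mean activation of all tested compounds plus 3 SD, cut at about 14% in these data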;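 also: 0% = plate median of compound wells and 100% = 30 µM serotonin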
# CXCR6 block – blocks human CXCR6 beta-arrestin recruitment; O00574; CHO-K1 PathHunter CXCR6 beta-arrestin, luminescence; inhibition, % at 20 µM; hit rate 0.36% among 360,000; AID 602244; in the data active = inhibition above about 34%, passing the limit was not always enough;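 also: antagonist mode with CXCL16 agonist at 10 nM final; 0% = 10 nM CXCL16 with DMSO and 100% = unstimulated wells without agonist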
# Target sequence (O00574 whole entry, looked up): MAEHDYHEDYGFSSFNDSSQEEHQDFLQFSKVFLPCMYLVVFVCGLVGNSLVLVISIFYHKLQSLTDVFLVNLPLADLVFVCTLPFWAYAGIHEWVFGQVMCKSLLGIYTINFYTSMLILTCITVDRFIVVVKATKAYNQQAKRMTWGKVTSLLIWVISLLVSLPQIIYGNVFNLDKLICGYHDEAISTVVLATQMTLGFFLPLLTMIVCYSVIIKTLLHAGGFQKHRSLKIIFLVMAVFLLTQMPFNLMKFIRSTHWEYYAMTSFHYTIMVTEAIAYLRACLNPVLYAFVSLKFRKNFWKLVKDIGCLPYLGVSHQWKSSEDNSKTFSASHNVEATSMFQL
# APJ antag confirm – APJ receptor antagonism confirmation; shares compounds with APJ antagonist; APJ beta-arrestin recruitment, luminescence, antagonist mode; inhibition, % at 20 µM; hit rate 66% among 950; AID 2766; in the data active = inhibition above about 50%
# The depositor's hits bear a star; . = not tested or not shown.
SMILES,APJ ag,APJ antagonist,EBI2 block,CCR6 antag,HTR2A ag,CXCR6 block,APJ antag confirm
O=c1c(O)c(-c2ccccc2)oc2ccccc12,.,.,12,26,5,16,.
COc1cc(C(=O)NNC(=S)NC(=O)c2ccccc2C)cc(OC)c1OC,-5,13,-4,30,-6,20,.
O=C(CN1C(=O)C2C3CCC(C3)C2C1=O)OCC(=O)c1cccc([N+](=O)[O-])c1 (centres undefined),-12,61*,22,62*,4,37,89*
COc1ccc(CCNC(=O)c2nonc2N)cc1,2,2,-17,12,4,-2,.
O=C(Nc1ccc2ccccc2n1)c1ccccc1,-2,15,-1,4,-3,-13,.
O=C(C=Cc1ccccc1Cl)c1ccccc1,.,.,8,24,0,9,.
c1ccc2c(C(c3nnnn3-c3ccc4c(c3)OCCO4)N3CCCC3)ccnc2c1 (centres undefined),.,.,-3,.,-6,-2,.
COc1cc(/C=C2\SC(=S)N(N3CCOCC3)C2=O)cc(OC)c1OC,-1,11,8,12,-4,1,.
CCCOc1cccc(C2C(C(=O)c3cc4ccccc4o3)=C(O)C(=O)N2c2cc(C)on2)c1 (centres undefined),-4,47*,-2,5,3,-2,35
COc1ccc(C=C2C(=O)c3ccccc3C2=O)cc1O,-8,45*,4,43,1,32,59*
O=C(NCc1ccncc1)[C@@H]1CCCN1C(=O)[C@H]1CCCN1C(=O)c1ccccc1,.,.,-6,.,3,4,.
O=[N+]([O-])c1c(NCCCO)cc(Sc2nc3ccccc3s2)c2nonc12,-7,76*,49*,115*,-2,97*,117*
COc1cccc(Nc2ccc([N+](=O)[O-])c3nonc23)c1,-6,41*,-8,47,-8,18,68*
O=C(CNS(=O)(=O)c1ccccc1)OCC(=O)c1cccc([N+](=O)[O-])c1,-4,46*,3,47,-1,31,87*
Cc1ccc2nc(C)cc(C(=O)OCC(=O)c3ccc(Cl)c([N+](=O)[O-])c3)c2c1,-22,86*,21,102*,-5,59*,126*
CCOC(=O)N1CCN(C(=O)COc2ccccc2Cl)CC1,-15,33,8,-5,5,-10,.
O=S1(=O)N[C@@H](Cc2ccccc2)COc2cccc(N3CCN(Cc4ccccc4F)CC3)c21,.,.,11,.,-5,-1,.
CC(=O)N1C[C@H]2CON(C)[C@H]2C[C@H]1c1cccc(-c2ccc(C#N)cc2)c1,.,.,0,.,3,-3,.
COc1cc(/C=C2\C(=O)ON=C2c2ccccc2)cc(Cl)c1O,-5,46*,-9,50,0,17,66*
CCCCn1nnnc1C(c1cc2ccccc2o1)N1CCN(c2ccncc2)CC1 (centres undefined),.,.,-9,.,0,0,.
CCOc1cc(/C=C2\SC(=S)N(NS(=O)(=O)c3ccc(C)cc3)C2=O)ccc1O,-4,41*,9,33,3,24,88*
CCCS(=O)(=O)N1CCCC(C(=O)NCCCN2CCN(c3ccccc3F)CC2)C1 (centres undefined),-4,22,-8,-12,-2,-8,.
CCOc1cc(/C=C2/SC(=S)N(CC3CCCO3)C2=O)ccc1O (centres undefined),-7,48*,9,67*,1,51*,101*
Cc1ccccc1-n1c(Cn2c(=O)sc3ccccc32)nnc1SCC(=O)N1CCOCC1,0,52*,5,5,-5,-2,19
CCOc1ccc(CCNC(=O)c2cccnc2N2CCCC2)cc1OCC,-2,58*,-1,-2,0,3,52*
SMILES,APJ ag,APJ antagonist,EBI2 block,CCR6 antag,HTR2A ag,CXCR6 block,APJ antag confirm
CC1=C(C(=O)N(C)C)CC(CC(=O)NCCN2CCOCC2)C(=O)N1CCCN1CCCC1=O (centres undefined),.,.,-5,.,3,0,.
OC(CNCCNc1ncccc1C(F)(F)F)COc1ccc(F)cc1 (centres undefined),13,-10,-8,-12,-5,-10,.
Nc1[nH]n2c(=O)cc(-c3ccccc3)nc2c1N=Nc1ccc(S(N)(=O)=O)cc1,-7,42*,12,51*,0,22,65*
Nc1c(N2CCCC2)c2ccccc2oc1=O,-9,71*,28,55*,3,31,83*
NS(=O)(=O)c1ccc(N=Nc2c(=O)[nH]n3c(=O)c4c([nH]c23)CCCC4)cc1,-9,45*,8,35,2,25,58*
CCOc1ccccc1N(CC)C(=O)c1cc2c(s1)-c1ccccc1S(=O)(=O)C2,.,.,15,.,6,6,.
OCCN1C[C@H](O)[C@@H](O)[C@H](O)[C@H]1CO,-12,43*,.,.,.,.,65*
COc1cc(/C=C2\SC(=S)N(N3CCOCC3)C2=O)ccc1O,-6,51*,21,33,4,40*,70*
Cc1ccccc1-c1cnc(C(O)c2ccc(Cl)c(F)c2)[nH]1 (centres undefined),.,.,-1,.,-3,-11,.
C=CCn1c(=O)[nH]c2cc(C(=O)N3CC=C(c4ccccc4)CC3)ccc2c1=O,-5,52*,1,12,-6,-17,-13
S=C1NCCc2ccccc2C1c1ccccc1 (centres undefined),-5,19,-1,31,-5,12,.
Cc1ccc(C(C#N)c2ccc3c(C(F)(F)F)cc(C(F)(F)F)nc3n2)cc1 (centres undefined),-6,49*,-9,54*,0,35,80*
COc1ccc(Cc2c(-c3ccc(Cl)cc3)nc3cc(C)c(Br)c(C)n23)c(C)c1,.,.,8,.,-3,-2,.
Cc1ccc(NC(=S)NNc2ncc(C(F)(F)F)cc2Cl)c(C)c1,-10,53*,24,81*,-4,65*,49
CC(C)(C)OC(=O)C(Cc1ccc(OC(C)(C)C)cc1)NC(=O)CNC(=O)CNC(=O)OCc1ccccc1 (centres undefined),2,5,-7,21,8,-4,.
Cn1cc(Cc2ccc(C(=O)NC34CC5CC(CC(C5)C3)C4)cn2)c2ccccc21,.,.,15,.,-10,5,.
O=C(Cc1ccccc1)NCC(=O)OCC(=O)c1ccc(Cl)c([N+](=O)[O-])c1,-11,89*,17,91*,0,48*,144*
COc1cc(/C=C2\SC(=S)N(C(C(=O)O)c3ccccc3)C2=O)ccc1O (centres undefined),-10,50*,0,47,-5,42*,91*

# Screens (PubChem)
